Source: ChEMBL document CHEMBL3098102, “1,2,3-Triazole-derived naphthalimides as a novel type of potential antimicrobial agents: synthesis, antimicrobial activity, interaction with calf thymus DNA and human serum albumin” (Bioorg Med Chem Lett, 2014)
In brackets after ≈: the same amount, converted by molar mass.

How the values were obtained:
Assay type in all cases: functional
Pseudomonas aeruginosa = experiment: Antimicrobial activity against Pseudomonas aeruginosa after 24 hrs by two-fold serial dilution method
Summary of the method: (§1)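 MIC read by broth microdilution in microdilution plates.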

Micrococcus luteus = experiment: Antimicrobial activity against Micrococcus luteus ATCC 4698 after 24 hrs by two-fold serial dilution method; conditions: ATCC 4698, 24 h
[1] = Antimicrobial activity against Bacillus proteus after 24 hrs by two-fold serial dilution method; summary of the method: as §1
Escherichia coli [2] = experiment: Ratio of chloromycin MIC to compound MIC for Escherichia coli DH52 after 24 hrs by two-fold serial dilution method
Candida albicans = experiment: Antimicrobial activity against Candida albicans after 24 hrs by two-fold serial dilution method; summary of the method: as §1
Staphylococcus aureus [3] = experiment: Antimicrobial activity against Staphylococcus aureus ATCC 25923 after 24 hrs by two-fold serial dilution method; conditions: ATCC 25923, 24 h
Bacillus subtilis = experiment: Antimicrobial activity against Bacillus subtilis after 24 hrs by two-fold serial dilution method; summary of the method: as §1
Saccharomyces cerevisiae = experiment: Antimicrobial activity against Saccharomyces cerevisiae by two-fold serial dilution method; summary of the method: as §1
Escherichia coli [4] = experiment: Antimicrobial activity against Escherichia coli DH52 after 24 hrs by two-fold serial dilution method; conditions: DH52, 24 h
Staphylococcus aureus [5] = experiment: Antimicrobial activity against methicillin-resistant Staphylococcus aureus N315 after 24 hrs by two-fold serial dilution method; conditions: N315, 24 h
Shigella dysenteriae = experiment: Antimicrobial activity against Shigella dysenteriae after 24 hrs by two-fold serial dilution method
Aspergillus flavus = experiment: Antimicrobial activity against Aspergillus flavus after 24 hrs by two-fold serial dilution method; summary of the method: as §1

Compound | MIC (Pseudomonas aeruginosa) | MIC (Micrococcus luteus) | MIC [1] | Ratio (Escherichia coli [2]) | MIC (Candida albicans) | MIC (Staphylococcus aureus [3]) | MIC (Bacillus subtilis) | MIC (Saccharomyces cerevisiae) | MIC (Escherichia coli [4]) | MIC (Staphylococcus aureus [5]) | MIC (Shigella dysenteriae) | MIC (Aspergillus flavus)
Cl.Cl.Cl.Cl.Cl.Cl.O=C1c2cccc3c(Br)ccc(c23)C(=O)N1N(Cc1cn(Cc2ccc(Cl)cc2Cl)nn1)Cc1cn(Cc2ccc(Cl)cc2Cl)nn1 | > 512 µg/mL | 256 µg/mL | > 512 µg/mL | 2 | > 512 µg/mL | > 512 µg/mL | > 512 µg/mL | > 512 µg/mL | 4 µg/mL | > 512 µg/mL | > 512 µg/mL | 32 µg/mL
O=C1c2cccc3c(Br)ccc(c23)C(=O)N1N(Cc1cn(Cc2ccc(F)cc2)nn1)Cc1cn(Cc2ccc(F)cc2)nn1 | > 512 µg/mL | 512 µg/mL (≈ 765 µM) | > 512 µg/mL |  | > 512 µg/mL | > 512 µg/mL | > 512 µg/mL | > 512 µg/mL | 32 µg/mL (≈ 47.8 µM) | > 512 µg/mL | > 512 µg/mL | > 512 µg/mL
CCCCn1cc(CN(Cc2cn(CCCC)nn2)N2C(=O)c3cccc4c(Br)ccc(c34)C2=O)nn1.Cl.Cl | > 512 µg/mL | > 512 µg/mL | > 512 µg/mL |  | > 512 µg/mL | > 512 µg/mL | 512 µg/mL | > 512 µg/mL | > 512 µg/mL | > 512 µg/mL | > 512 µg/mL | 64 µg/mL
Cl.Cl.O=C1c2cccc3c(Br)ccc(c23)C(=O)N1N(Cc1cn(Cc2ccc(F)cc2)nn1)Cc1cn(Cc2ccc(F)cc2)nn1 | > 512 µg/mL | 512 µg/mL | 512 µg/mL |  | > 512 µg/mL | > 512 µg/mL | > 512 µg/mL | > 512 µg/mL | 32 µg/mL | > 512 µg/mL | > 512 µg/mL | 512 µg/mL
CCn1cc(C(=O)O)c(=O)c2cc(F)c(N3CCNCC3)cc21 [NORFLOXACIN] | 1 µg/mL (≈ 3.13 µM) | 1 µg/mL (≈ 3.13 µM) | 2 µg/mL (≈ 6.26 µM) |  |  | 4 µg/mL (≈ 12.5 µM) | 2 µg/mL (≈ 6.26 µM) |  | 2 µg/mL (≈ 6.26 µM) | 1 µg/mL (≈ 3.13 µM) | 2 µg/mL (≈ 6.26 µM) | 
O=C1c2cccc3c(Br)ccc(c23)C(=O)N1N(Cc1cn(Cc2ccc(F)cc2F)nn1)Cc1cn(Cc2ccc(F)cc2F)nn1 | > 512 µg/mL | 512 µg/mL (≈ 726 µM) | > 512 µg/mL |  | > 512 µg/mL | > 512 µg/mL | 256 µg/mL (≈ 363 µM) | > 512 µg/mL | 64 µg/mL (≈ 90.7 µM) | > 512 µg/mL | > 512 µg/mL | > 512 µg/mL
OC(Cn1cncn1)(Cn1cncn1)c1ccc(F)cc1F [FLUCONAZOLE] |  |  |  |  | 2 µg/mL (≈ 6.53 µM) |  |  | 4 µg/mL (≈ 13.1 µM) |  |  |  | 256 µg/mL (≈ 836 µM)
CCCCCCn1cc(CN(Cc2cn(CCCCCC)nn2)N2C(=O)c3cccc4c(Br)ccc(c34)C2=O)nn1 | 512 µg/mL (≈ 824 µM) | > 512 µg/mL | > 512 µg/mL |  | > 512 µg/mL | > 512 µg/mL | > 512 µg/mL | > 512 µg/mL | 512 µg/mL (≈ 824 µM) | > 512 µg/mL | > 512 µg/mL | 64 µg/mL (≈ 103 µM)
O=C1c2cccc3c(Br)ccc(c23)C(=O)N1N(Cc1cn(Cc2ccccc2F)nn1)Cc1cn(Cc2ccccc2F)nn1 | > 512 µg/mL | 256 µg/mL (≈ 382 µM) | > 512 µg/mL |  | > 512 µg/mL | > 512 µg/mL | > 512 µg/mL | > 512 µg/mL | 32 µg/mL (≈ 47.8 µM) | > 512 µg/mL | > 512 µg/mL | 64 µg/mL (≈ 95.6 µM)
O=C1c2cccc3c(Br)ccc(c23)C(=O)N1N(Cc1cn(Cc2ccc(Cl)c(Cl)c2)nn1)Cc1cn(Cc2ccc(Cl)c(Cl)c2)nn1 | 256 µg/mL (≈ 332 µM) | > 512 µg/mL | 512 µg/mL (≈ 664 µM) | 2 | 256 µg/mL (≈ 332 µM) | > 512 µg/mL | > 512 µg/mL | 64 µg/mL (≈ 83 µM) | 1 µg/mL (≈ 1.3 µM) | > 512 µg/mL | > 512 µg/mL | > 512 µg/mL
Cl.Cl.Cl.Cl.O=C1c2cccc3c(Br)ccc(c23)C(=O)N1N(Cc1cn(Cc2cccc(Cl)c2)nn1)Cc1cn(Cc2cccc(Cl)c2)nn1 | 64 µg/mL | > 512 µg/mL | 512 µg/mL | 2 | 16 µg/mL | 256 µg/mL | 256 µg/mL | 64 µg/mL | 2 µg/mL | 256 µg/mL | 512 µg/mL | > 512 µg/mL
O=C1c2cccc3c(Br)ccc(c23)C(=O)N1N(Cc1cn(Cc2ccc([N+](=O)[O-])cc2)nn1)Cc1cn(Cc2ccc([N+](=O)[O-])cc2)nn1 | > 512 µg/mL | 512 µg/mL (≈ 708 µM) | > 512 µg/mL |  | > 512 µg/mL | > 512 µg/mL | 256 µg/mL (≈ 354 µM) | > 512 µg/mL | 256 µg/mL (≈ 354 µM) | > 512 µg/mL | > 512 µg/mL | > 512 µg/mL
Cl.Cl.Cl.Cl.O=C1c2cccc3c(Br)ccc(c23)C(=O)N1N(Cc1cn(Cc2ccccc2Cl)nn1)Cc1cn(Cc2ccccc2Cl)nn1 | > 512 µg/mL | 128 µg/mL | > 512 µg/mL | 2 | 64 µg/mL | > 512 µg/mL | > 512 µg/mL | > 512 µg/mL | 4 µg/mL | 512 µg/mL | > 512 µg/mL | > 512 µg/mL
Cl.Cl.O=C1c2cccc3c(Br)ccc(c23)C(=O)N1N(Cc1cn(Cc2ccc(F)cc2F)nn1)Cc1cn(Cc2ccc(F)cc2F)nn1 | > 512 µg/mL | 512 µg/mL | > 512 µg/mL |  | 512 µg/mL | > 512 µg/mL | 128 µg/mL | > 512 µg/mL | 32 µg/mL | > 512 µg/mL | > 512 µg/mL | > 512 µg/mL
O=C1c2cccc3c(Br)ccc(c23)C(=O)N1N(Cc1cn(Cc2ccc(Cl)cc2Cl)nn1)Cc1cn(Cc2ccc(Cl)cc2Cl)nn1 | > 512 µg/mL | 256 µg/mL (≈ 332 µM) | > 512 µg/mL | 2 | > 512 µg/mL | > 512 µg/mL | > 512 µg/mL | > 512 µg/mL | 8 µg/mL (≈ 10.4 µM) | > 512 µg/mL | > 512 µg/mL | 32 µg/mL (≈ 41.5 µM)
Cl.Cl.Cl.Cl.O=C1c2cccc3c(Br)ccc(c23)C(=O)N1N(Cc1cn(Cc2ccc(Cl)cc2)nn1)Cc1cn(Cc2ccc(Cl)cc2)nn1 | 512 µg/mL | 32 µg/mL | > 512 µg/mL | 2 | > 512 µg/mL | 256 µg/mL | 256 µg/mL | > 512 µg/mL | 2 µg/mL | 512 µg/mL | 256 µg/mL | 256 µg/mL
Cl.Cl.O=C1c2cccc3c(Br)ccc(c23)C(=O)N1N(Cc1cn(Cc2ccccc2F)nn1)Cc1cn(Cc2ccccc2F)nn1 | > 512 µg/mL | 256 µg/mL | > 512 µg/mL |  | > 512 µg/mL | > 512 µg/mL | > 512 µg/mL | > 512 µg/mL | 16 µg/mL | > 512 µg/mL | > 512 µg/mL | 64 µg/mL
O=C1c2cccc3c(Br)ccc(c23)C(=O)N1N(Cc1cn(Cc2ccccc2Cl)nn1)Cc1cn(Cc2ccccc2Cl)nn1 | > 512 µg/mL | 128 µg/mL (≈ 182 µM) | > 512 µg/mL | 2 | 64 µg/mL (≈ 91.1 µM) | > 512 µg/mL | > 512 µg/mL | > 512 µg/mL | 4 µg/mL (≈ 5.69 µM) | 512 µg/mL (≈ 729 µM) | > 512 µg/mL | > 512 µg/mL
O=C1c2cccc3c(Br)ccc(c23)C(=O)N1N(Cc1cn(Cc2ccc(Cl)cc2)nn1)Cc1cn(Cc2ccc(Cl)cc2)nn1 | 512 µg/mL (≈ 729 µM) | 64 µg/mL (≈ 91.1 µM) | > 512 µg/mL | 2 | > 512 µg/mL | > 512 µg/mL | 256 µg/mL (≈ 364 µM) | > 512 µg/mL | 2 µg/mL (≈ 2.85 µM) | > 512 µg/mL | 256 µg/mL (≈ 364 µM) | > 512 µg/mL
CCCCCCn1cc(CN(Cc2cn(CCCCCC)nn2)N2C(=O)c3cccc4c(Br)ccc(c34)C2=O)nn1.Cl.Cl | 512 µg/mL | 512 µg/mL | > 512 µg/mL |  | > 512 µg/mL | > 512 µg/mL | > 512 µg/mL | > 512 µg/mL | 512 µg/mL | > 512 µg/mL | > 512 µg/mL | 32 µg/mL
Cl.Cl.Cl.Cl.Cl.Cl.O=C1c2cccc3c(Br)ccc(c23)C(=O)N1N(Cc1cn(Cc2ccc(Cl)c(Cl)c2)nn1)Cc1cn(Cc2ccc(Cl)c(Cl)c2)nn1 | 256 µg/mL | 512 µg/mL | 256 µg/mL | 2 | 256 µg/mL | 256 µg/mL | 512 µg/mL | 32 µg/mL | 0.5 µg/mL | 256 µg/mL | > 512 µg/mL | > 512 µg/mL
CCCCn1cc(CN(Cc2cn(CCCC)nn2)N2C(=O)c3cccc4c(Br)ccc(c34)C2=O)nn1 | > 512 µg/mL | > 512 µg/mL | > 512 µg/mL |  | > 512 µg/mL | > 512 µg/mL | > 512 µg/mL | > 512 µg/mL | > 512 µg/mL | > 512 µg/mL | > 512 µg/mL | 64 µg/mL (≈ 113 µM)
Cl.Cl.O=C1c2cccc3c(Br)ccc(c23)C(=O)N1N(Cc1cn(Cc2cccc(F)c2)nn1)Cc1cn(Cc2cccc(F)c2)nn1 | > 512 µg/mL | 256 µg/mL | > 512 µg/mL |  | > 512 µg/mL | > 512 µg/mL | > 512 µg/mL | > 512 µg/mL | 16 µg/mL | > 512 µg/mL | > 512 µg/mL | 32 µg/mL
O=C1c2cccc3c(Br)ccc(c23)C(=O)N1N(Cc1cn(Cc2cccc(F)c2)nn1)Cc1cn(Cc2cccc(F)c2)nn1 | > 512 µg/mL | 256 µg/mL (≈ 382 µM) | > 512 µg/mL |  | > 512 µg/mL | > 512 µg/mL | > 512 µg/mL | > 512 µg/mL | 16 µg/mL (≈ 23.9 µM) | > 512 µg/mL | > 512 µg/mL | 32 µg/mL (≈ 47.8 µM)
O=C(N[C@H](CO)[C@H](O)c1ccc([N+](=O)[O-])cc1)C(Cl)Cl [CHLORAMPHENICOL] | 4 µg/mL (≈ 12.4 µM) |  | 32 µg/mL (≈ 99 µM) |  |  |  | 32 µg/mL (≈ 99 µM) |  |  |  | 32 µg/mL (≈ 99 µM) | 
